Results on ten compounds are retold here after ChEMBL document CHEMBL1828503, “Design, synthesis and docking studies of quinoline-oxazolidinone hybrid molecules and their antitubercular properties” (2011).

In general, MIC refers to the least concentration at which growth counts as inhibited. A high value points to a less susceptible organism.

What all share (type): functional
Test [1] concerns Mycolicibacterium smegmatis. As to the kind of experiment: Antimicrobial activity against Mycobacterium smegmatis ATCC 19420 after 7 days by resazurin assay. The following applies: ATCC 19420, 168 h. An outline of the steps: (§1)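 Resazurin microplate assay. Culture added to fresh medium in 96-well plates. Compound stocks 2 mg/mL in DMF. DMF-only controls, with rifampicin and isoniazid as references. Incubated 7 days at 37 °C, then 0.01% resazurin in water added. Blue-to-pink change read after 1 h at 37 °C. MIC taken as the lowest concentration preventing the colour change.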
(In general: Resazurin is reduced to fluorescent resorufin, in cell work by metabolically active cells.)

Test [2] concerns Mycobacterium tuberculosis. As to the kind of experiment: Antimicrobial activity against Mycobacterium tuberculosis H37Rv ATCC 27294 after 7 days by resazurin assay. The note with it: H37Rv ATCC 27294, 168 h. The gist of the method:
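M. tuberculosis H37Rv ATCC 27294 culture diluted into fresh medium in 96-well microtitre plates. Compounds were taken from 2 mg/mL stocks in DMF, with DMF-only control tubes and rifampicin and isoniazid as references. Plates were incubated 37 °C for 7 days, then 0.01% aqueous resazurin was added and read after 1 h at 37 °C. MIC is the lowest concentration preventing the blue-to-pink change.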

The test system of the next test is Escherichia coli. Nature of the test: Antimicrobial activity against Escherichia coli ATCC 25922 after 18 to 48 hrs by serial dilution method.
Another test has as its system Streptococcus pyogenes. Nature of the test: Antimicrobial activity against Streptococcus pyogenes clinical isolate after 18 to 48 hrs by serial dilution method.
The test system of the next test is Klebsiella pneumoniae. As to the kind of experiment: Antimicrobial activity against Klebsiella pneumoniae clinical isolate after 18 to 48 hrs by serial dilution method.
Another test relates to Pseudomonas aeruginosa. As to the kind of experiment: Antimicrobial activity against Pseudomonas aeruginosa ATCC 27853 after 18 to 48 hrs by serial dilution method.
The test system of test [3] is Mycobacterium tuberculosis. Nature of the test: Antimicrobial activity against Mycobacterium tuberculosis H37Rv ATCC 27294 assessed as growth inhibition after 7 days by resazurin assay.
Another test has as its system Staphylococcus aureus. As to the kind of experiment: Antimicrobial activity against Staphylococcus aureus ATCC 25923 after 18 to 48 hrs by serial dilution method.
Test [4] relates to Mycolicibacterium fortuitum. Nature of the test: Antimicrobial activity against Mycobacterium fortuitum ATCC 19542 after 7 days by resazurin assay. The note with it: ATCC 19542, 168 h. An outline of the steps: as §1

The structures appear in SMILES notation. Converted amounts (≈) assume the structure as drawn.

`COc1ccc2nc(C)cc(N3CC(CNC(C)=O)OC3=O)c2c1` (centres undefined): the MIC in test [1] was determined as 2.5 µg/mL (≈ 7.59 µM); in test [2] it was 0.625 µg/mL (≈ 1.9 µM); against Escherichia coli it was 0.2 µg/mL (≈ 0.607 µM); in the test on Streptococcus pyogenes, 0.2 µg/mL (≈ 0.607 µM); in the test on Klebsiella pneumoniae, 0.1 µg/mL (≈ 0.304 µM); against Pseudomonas aeruginosa, 0.4 µg/mL (≈ 1.21 µM). For the same compound, the figures for the MIC (in the test on Staphylococcus aureus; in test [4]) were 0.8 µg/mL (≈ 2.43 µM) and 10 µg/mL (≈ 30.4 µM), respectively. Further, the “growth inhibition (GI)” value in test [3] came to 95%.

For `COc1ccc2nc(C)cc(N3CC(CNC(=O)C4CC4)OC3=O)c2c1` (centres undefined), the MIC in test [1] is 10 µg/mL (≈ 28.1 µM); in [2], 1 µg/mL (≈ 2.81 µM); against Escherichia coli it was 0.8 µg/mL (≈ 2.25 µM); with Streptococcus pyogenes it was 0.4 µg/mL (≈ 1.13 µM); against Klebsiella pneumoniae it was 1.6 µg/mL (≈ 4.5 µM); in the test on Pseudomonas aeruginosa, 0.4 µg/mL (≈ 1.13 µM). The MIC worked out at 0.8 µg/mL (≈ 2.25 µM) in the test with Staphylococcus aureus and 10 µg/mL (≈ 28.1 µM) in [4]. Besides, the “growth inhibition (GI)” value in test [3] was 90%.

`COc1ccc2nc(C)cc(N3CC(CNC(=O)C4CCC4)OC3=O)c2c1` (centres undefined): the MIC in [1] stood at 100 µg/mL (≈ 271 µM); in [2] it was 2.5 µg/mL (≈ 6.77 µM); against Escherichia coli, 1.6 µg/mL (≈ 4.33 µM); against Streptococcus pyogenes, 1.6 µg/mL (≈ 4.33 µM); against Klebsiella pneumoniae it was 6.25 µg/mL (≈ 16.9 µM); with Pseudomonas aeruginosa, 3.12 µg/mL (≈ 8.46 µM). In addition, the MIC against Staphylococcus aureus amounted to 1.6 µg/mL (≈ 4.33 µM); in [4], 100 µg/mL (≈ 271 µM). Besides, the “growth inhibition (GI)” value in test [3] is on record as 85%.

Regarding `COc1ccc2nc(C)cc(N3CC(CNC(=O)c4ccc(F)cc4)OC3=O)c2c1` (centres undefined), the MIC in test [1] turned out to be 10 µg/mL (≈ 24.4 µM); in test [2] it was 1 µg/mL (≈ 2.44 µM); against Escherichia coli it was 0.2 µg/mL (≈ 0.488 µM); against Streptococcus pyogenes, 0.4 µg/mL (≈ 0.977 µM); in the test on Klebsiella pneumoniae it was 0.1 µg/mL (≈ 0.244 µM); with Pseudomonas aeruginosa, 0.4 µg/mL (≈ 0.977 µM). The MIC was 0.8 µg/mL (≈ 1.95 µM) in the test with Staphylococcus aureus and 10 µg/mL (≈ 24.4 µM) in test [4]. Moreover, in [3], the “growth inhibition (GI)” value amounted to 90%.

Turning to `COc1ccc2nc(C)cc(N3CC(CNC(=O)c4ccccc4F)OC3=O)c2c1` (centres undefined), the MIC in test [1] came out at 5 µg/mL (≈ 12.2 µM); in [2], 1 µg/mL (≈ 2.44 µM); against Escherichia coli it was 6.25 µg/mL (≈ 15.3 µM); with Streptococcus pyogenes, 3.12 µg/mL (≈ 7.63 µM); against Klebsiella pneumoniae it was 6.25 µg/mL (≈ 15.3 µM); in the test on Pseudomonas aeruginosa, 3.12 µg/mL (≈ 7.63 µM). Moreover, the MIC against Staphylococcus aureus came out at 1.6 µg/mL (≈ 3.91 µM); in test [4], 10 µg/mL (≈ 24.4 µM). For the same compound, the “growth inhibition (GI)” value in [3] is recorded as 90%.

For the compound `COc1ccc2nc(C)cc(NC(=O)CN3CC(CN4CCC(C)CC4)OC3=O)c2c1` (centres undefined), the MIC in [1] is 100 µg/mL (≈ 234 µM); in test [2], 100 µg/mL (≈ 234 µM); against Escherichia coli, 6.25 µg/mL (≈ 14.7 µM); in the test on Streptococcus pyogenes, 6.25 µg/mL (≈ 14.7 µM); in the test on Klebsiella pneumoniae, 6.25 µg/mL (≈ 14.7 µM); against Pseudomonas aeruginosa, more than 12.5 µg/mL. Besides, the MIC is more than 12.5 µg/mL in the test with Staphylococcus aureus and 100 µg/mL (≈ 234 µM) in test [4]. In addition, the “growth inhibition (GI)” value in test [3] came to 0%.

`COc1ccc2nc(C)cc(NC(=O)CN3CC(CNC4CCCC4)OC3=O)c2c1` (centres undefined): the MIC in test [1] was 100 µg/mL (≈ 242 µM); in test [2] it was 100 µg/mL (≈ 242 µM); in the test with Escherichia coli, more than 12.5 µg/mL; with Streptococcus pyogenes it was 6.25 µg/mL (≈ 15.2 µM); against Klebsiella pneumoniae it was 6.25 µg/mL (≈ 15.2 µM); against Pseudomonas aeruginosa, more than 12.5 µg/mL. For the same compound, the minimal inhibitory concentration (MIC) is more than 12.5 µg/mL with Staphylococcus aureus and 100 µg/mL (≈ 242 µM) in test [4]. Also, in [3], the “growth inhibition (GI)” value is 0%.

Turning to `O=C(O)c1cn(C2CC2)c2cc(N3CCNCC3)c(F)cc2c1=O` [CIPROFLOXACIN], the MIC with Escherichia coli was determined as 0.025 µg/mL (≈ 0.0754 µM); with Pseudomonas aeruginosa it was 0.4 µg/mL (≈ 1.21 µM); against Staphylococcus aureus, 1 µg/mL (≈ 3.02 µM).

On to `NNC(=O)c1ccncc1` [ISONIAZID], for which the MIC in test [1] was 50 µg/mL (≈ 365 µM); in test [2], 0.7 µg/mL (≈ 5.1 µM); in test [4] it was 12.5 µg/mL (≈ 91.1 µM). Also, the “growth inhibition (GI)” value in test [3] is more than 95%.

In the case of `CO[C@H]1/C=C/O[C@@]2(C)Oc3c(C)c(O)c4c(O)c(c(/C=N/N5CCN(C)CC5)c(O)c4c3C2=O)NC(=O)/C(C)=C\C=C\[C@H](C)[C@H](O)[C@@H](C)[C@@H](O)[C@@H](C)[C@H](OC(C)=O)[C@@H]1C` [RIFAMPIN], the minimal inhibitory concentration (MIC) is 1.5 µg/mL (≈ 1.82 µM) in [1], 0.5 µg/mL (≈ 0.608 µM) in test [2] and 1.5 µg/mL (≈ 1.82 µM) in test [4]. Moreover, the “growth inhibition (GI)” value in test [3] is given as more than 95%.
